Assay results as given in paper PMC3068229 (Biochemistry, 2011).
One block for each compound: values may come before it.

Experiments:
annexin A1 [1] = biological target: T1, annexin A1 (Mus musculus, UniProt P10107); experiment: Glycan array; type: binding; conditions: annexin A1-His 0.2 mg/ml, 2 mM CaCl2, 2 mM MgCl2, fluorescence (RFU)
T1 sequence (P10107 1-346): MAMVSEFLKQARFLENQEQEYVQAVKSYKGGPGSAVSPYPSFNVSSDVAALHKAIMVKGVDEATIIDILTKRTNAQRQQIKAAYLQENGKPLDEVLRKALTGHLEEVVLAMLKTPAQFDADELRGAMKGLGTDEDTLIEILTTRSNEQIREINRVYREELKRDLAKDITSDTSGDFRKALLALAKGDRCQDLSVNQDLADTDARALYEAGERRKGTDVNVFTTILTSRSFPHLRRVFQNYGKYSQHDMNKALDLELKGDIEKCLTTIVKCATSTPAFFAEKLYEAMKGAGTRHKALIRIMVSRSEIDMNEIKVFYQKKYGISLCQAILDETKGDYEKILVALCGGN
Summary of the method: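 Recombinant full-length mouse annexin A1 with a C-terminal His6 tag was expressed in E. coli BL21(DE3) with 1 mM IPTG induction, purified on Ni-NTA and dialysed into 20 mM Tris pH 7.9 with 250 mM NaCl. The array was probed with 0.2 mg/mL protein in TBS-CM (pH 7.4) containing 1% BSA and 0.05% Tween-20, for 60 min at room temperature in a humid chamber. Read-out was mean RFU of 6 replicates after dropping the highest and lowest values.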

annexin A1 [2] = biological target: T1, annexin A1; experiment: SPR, carbohydrates flowed over annexin A1 immobilized on NTA chips; type: binding; conditions: annexin A1 1 µM immobilized
Summary of the method: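 The NTA chip was primed with 500 μM NiCl2 in HBS-EP running buffer (10 mM HEPES pH 7.4, 150 mM NaCl, 50 μM EDTA, 0.05% Tween-20), then His-tagged mouse annexin A1 (1 μM) was captured. Test glycans, either free glycosaminoglycans or polyacrylamide-coupled glycans at 5 or 50 μg/mL, or buffer alone, were injected for 3 min in HBS-N with 1 mM CaCl2 and 1 mM MgCl2. After dissociation, the chip was regenerated with 35 mM EDTA.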

- Annexin A1 binding on glycan array (annexin A1 [1]): strongest binder
- Annexin A1 binding on glycan array (annexin A1 [1]; listed as [3OSO3^− ][6OSO3^−]Galβ1-4[6OSO3^−]GlcNAcβ): best binder
Compound: [3OSO3^−][6OSO3^−]Galβ1-4[6OSO3^−]GlcNAcβ-Sp0 [compound 26]

- Glycosaminoglycan binding to annexin A1 immobilized on NTA SPR chip (annexin A1 [2]; glycosaminoglycans 5 or 50 µg/mL): bound less well
Compound: CO[C@H]1O[C@H](COS(=O)(=O)O)[C@@H](O[C@@H]2O[C@@H](C(=O)O)[C@@H](O[C@H]3O[C@H](COS(=O)(=O)O)[C@@H](O[C@@H]4O[C@H](C(=O)O)[C@@H](O[C@H]5O[C@H](COS(=O)(=O)O)[C@@H](O)[C@H](O)[C@H]5NS(=O)(=O)O)[C@H](O)[C@H]4O)[C@H](OS(=O)(=O)O)[C@H]3NS(=O)(=O)O)[C@H](O)[C@H]2OS(=O)(=O)O)[C@H](O)[C@H]1NS(=O)(=O)O [arixtra, fondaparinux sodium]

- Binding to annexin A1 immobilized on NTA SPR chip (annexin A1 [2]; carbohydrate flowed over): did not interact
Compound: LacNAc

- Annexin A1 binding on glycan array (annexin A1 [1]): among the best recognized glycans
Compound: O=C[C@H](O)[C@@H](O)[C@H](O)[C@H](O)C(=O)O [glucuronic acid]
